Measurements taken from article PMC10836733 (Science Advances, 2024).
Substitutions are numbered along the chain they refer to. Values belong to the compound of their own block, whether it stands above or below them. Numbered stars: 1 amine (or outer) side, 2 acyl side, 3 side chain; on linkers, the order of the positions; unused ones are H or OH. Bridge positions count the residues as written; N and C are the ends. Square brackets hold non-standard residues; d marks the D form. Peptide text beside a SMILES is read from it. X1 = CC(=O)NC(C(=O)OC(C(C)C)C(N[*:1])C(=O)[*:2])C(O)C(C)C; PhLac = O=C(O)[CH](O)Cc1ccccc1; NMeT = CN[CH](C(=O)O)[CH](C)O; NMeA = CN[CH](C)C(=O)O; NMeDha = C=C(NC)C(=O)O

Tests used:
GPR39 [1] = conditions: cited from earlier work
mouse GPR39 = biological target: T1, mouse GPR39 (Mus musculus, UniProt Q5U431); assay: FLIPR Ca2+ assay in HEK293T cells stably expressing mouse GPR39; type: cell-based; conditions: for GPR39 activation, presence or absence of 4 μM Zn2+: with or without 4 μM Zn2+
T1 sequence (Q5U431 1-456): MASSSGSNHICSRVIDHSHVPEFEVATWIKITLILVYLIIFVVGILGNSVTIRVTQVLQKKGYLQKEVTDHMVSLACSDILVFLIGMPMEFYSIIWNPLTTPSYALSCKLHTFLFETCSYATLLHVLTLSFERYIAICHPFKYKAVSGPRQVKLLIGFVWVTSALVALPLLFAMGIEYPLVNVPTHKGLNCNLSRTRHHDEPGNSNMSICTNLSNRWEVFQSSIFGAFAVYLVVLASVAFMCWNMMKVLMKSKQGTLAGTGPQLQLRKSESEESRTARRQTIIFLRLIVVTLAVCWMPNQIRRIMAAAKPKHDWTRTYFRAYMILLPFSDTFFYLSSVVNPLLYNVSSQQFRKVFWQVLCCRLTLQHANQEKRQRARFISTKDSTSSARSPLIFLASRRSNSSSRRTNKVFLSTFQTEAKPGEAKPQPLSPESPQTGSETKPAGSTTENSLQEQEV

GHSR = GHSR (Homo sapiens, UniProt Q92847); assay: FLIPR Ca2+ assay, GHSR expressed in HEK293T-Gα15-GCaMP6s cells; type: cell-based; conditions: for GHSR activation: 200 μM BAs; for Maximal efficacy at GHSR: normalized to 1 μM ghrelin
GPBAR1 = biological target: T2, GPBAR1 (Homo sapiens, UniProt Q8TDU6); assay: CRE luciferase reporter assay; type: cell-based
T2 sequence (Q8TDU6 1-330): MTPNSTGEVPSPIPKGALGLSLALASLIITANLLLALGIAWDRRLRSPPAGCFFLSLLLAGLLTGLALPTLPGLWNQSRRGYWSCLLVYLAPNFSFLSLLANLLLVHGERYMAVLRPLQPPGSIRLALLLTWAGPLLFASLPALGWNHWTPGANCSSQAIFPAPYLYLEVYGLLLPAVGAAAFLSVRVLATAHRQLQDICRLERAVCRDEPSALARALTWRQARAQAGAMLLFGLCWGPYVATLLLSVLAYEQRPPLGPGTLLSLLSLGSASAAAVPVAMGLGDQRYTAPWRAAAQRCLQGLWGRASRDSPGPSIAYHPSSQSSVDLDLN

[2] = test system: mock-transfected HEK293T cells; assay: Ca2+ response of mock-transfected HEK293T cells; type: cell-based, human; conditions: 200 μM
Summary of the method: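 Sham-transfected HEK293T cells loaded with Fluo-8 AM (2 μg/ml) in recording buffer for 25 min at room temperature, then 5 min in recording buffer. FLIPR read at room temperature every 1 s; 200 μM test compound or Zn2+ dispensed at 30 s, followed by 150 s recording.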

pancreatic acinar cells [3] = assay: Ca2+ imaging in freshly isolated pancreatic acinar cells; type: cell-based, mouse
GPR39 [4] = biological target: T3, GPR39 (Homo sapiens, UniProt O43194); type: cell-based; conditions: 200 μM
T3 sequence (O43194 1-453): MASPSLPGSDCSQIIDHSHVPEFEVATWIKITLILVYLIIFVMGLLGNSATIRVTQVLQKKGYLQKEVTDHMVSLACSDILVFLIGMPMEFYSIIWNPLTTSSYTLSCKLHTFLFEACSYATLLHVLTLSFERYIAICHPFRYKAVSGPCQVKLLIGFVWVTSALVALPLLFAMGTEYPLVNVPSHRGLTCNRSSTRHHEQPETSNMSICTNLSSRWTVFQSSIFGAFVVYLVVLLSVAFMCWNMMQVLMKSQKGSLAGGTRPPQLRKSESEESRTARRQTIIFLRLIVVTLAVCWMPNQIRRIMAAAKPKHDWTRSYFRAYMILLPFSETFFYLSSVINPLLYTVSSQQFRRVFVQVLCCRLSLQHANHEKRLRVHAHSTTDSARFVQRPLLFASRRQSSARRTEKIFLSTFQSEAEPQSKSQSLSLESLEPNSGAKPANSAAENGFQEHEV
Summary of the method: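 HEK293T cells stably expressing Gα15 and GCaMP6s, on poly-D-lysine-coated plates, transiently transfected with human GPCR cDNAs. Test compound added by pipette at 200 μM; intracellular Ca2+ imaged by confocal microscopy.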

[5] = test system: zebrafish (Danio rerio) GPR39 (zfGPR39); assay: FLIPR Ca2+ assay, HEK293T cells expressing zebrafish GPR39; type: cell-based
Summary of the method: (§1)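 HEK293T cells expressing mouse GPR39 H17A/H19A mutant or zebrafish GPR39, Fluo-8-loaded, read by FLIPR at room temperature (addition at 30 s, 150 s recording). Where Zn2+ used, cells preincubated with 4 μM Zn2+ in recording buffer for 5 min and it was kept with all compound concentrations. Responses normalized to 200 μM LCAS; n = 3 or 4.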

G. Gallus GPR39 = assay: FLIPR Ca2+ assay, HEK293T cells expressing chicken GPR39; type: cell-based, chicken (Gallus Gallus)
G. japonicus GPR39 = assay: FLIPR Ca2+ assay, HEK293T cells expressing gecko GPR39; type: cell-based, gecko (Gekko japonicus)
H17A/H19A mutant GPR39 = biological target: T4, H17A/H19A mutant GPR39 (Mus musculus, UniProt Q5U431, H17A/H19A); assay: FLIPR Ca2+ assay, HEK293T cells expressing GPR39 H17A/H19A mutant; type: cell-based
T4 sequence (Q5U431 1-456 H17A/H19A): T1 sequence (Q5U431 1-456) with H17A, H19A
Summary of the method: as §1

X. laevis GPR39 = assay: FLIPR Ca2+ assay, HEK293T cells expressing frog GPR39; type: cell-based, frog (Xenopus laevis)
pancreatic acinar cells [6] = assay: Amylase release from isolated pancreatic acini; type: cell-based, mouse; conditions: 500 μM LCAS, 500 μM TLCAS, 1 nM caerulein
Summary of the method: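 Mouse acini (WT, Gpr39−/−, Gpbar1−/−) isolated and held as for the LDH assay, then exposed to test compound at 37°C for 30 min. Amylase activity measured in supernatant. Vehicle leakage subtracted as basal; net release expressed as % of total activity (0.5% Triton X-100 lysate). One-way ANOVA with Tukey posttest versus WT.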

pancreatic acinar cells [7] = assay: Acinar cell injury: PI uptake, LDH leakage, blebbing; type: cell-based, mouse; conditions: 4 hours
Summary of the method: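 Mouse acini (WT, Gpr39−/−, Gpbar1−/−) digested with 1 mg/ml collagenase IV, collected on 150-μm nylon cloth, and suspended in Hepes-buffered DMEM/F12 with 1 mg/ml BSA. Exposed to test compound at 37°C for 4 h. LDH in supernatant measured by kit, expressed as % of total LDH (0.5% Triton X-100 lysate). PI uptake: acini resuspended in 2 μg/ml PI, fluorescence ex 536/em 617 nm, normalized to vehicle.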

[8] = WT mice, LCAS 500 μM, TLCAS 500 μM, caerulein 100 nM

Sequence of GHSR (Q92847 whole entry): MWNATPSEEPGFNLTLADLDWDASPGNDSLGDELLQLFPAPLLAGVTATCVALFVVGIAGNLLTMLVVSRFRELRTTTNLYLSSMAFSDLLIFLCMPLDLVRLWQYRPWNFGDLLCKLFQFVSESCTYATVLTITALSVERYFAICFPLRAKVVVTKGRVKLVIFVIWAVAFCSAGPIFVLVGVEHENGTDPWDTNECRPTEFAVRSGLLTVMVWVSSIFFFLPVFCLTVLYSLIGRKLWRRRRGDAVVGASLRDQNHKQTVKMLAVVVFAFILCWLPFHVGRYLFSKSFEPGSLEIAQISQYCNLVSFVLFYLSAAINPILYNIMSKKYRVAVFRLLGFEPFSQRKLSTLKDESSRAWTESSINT

Compound: CCCCCC1OC1C/C=C\C/C=C\C/C=C\CCCC(=O)O (racemic) [14(15)-EET, (±)14(15)-epoxy-5Z,8Z,11Z-eicosatrienoic acid]
GPR39 blockade (report) (GPR39 [1]): blocked

Enhancement of GPR39 activation by Zn2+ (mouse GPR39; 4 μM BA): enhanced
Effect on GHSR activation by ghrelin (GHSR; 1 μM LCA): no effect
Effect on GHSR activation by ghrelin (GHSR; 10 μM BA): attenuated the effect of ghrelin
GHSR activation (GHSR): activated
Sensitivity at GHSR (GHSR; compared with UDCA, DCA, and CDCA): relatively higher sensitivity
Maximal efficacy at GHSR (GHSR): lower efficacy
Compound: C[C@H](CCC(=O)O)[C@H]1CC[C@H]2[C@@H]3CC[C@@H]4C[C@H](O)CC[C@]4(C)[C@H]3CC[C@]12C [LCA, lithocholic acid]

GPBAR1 activation (GPBAR1): potent agonists
Effect on GHSR activation by ghrelin (GHSR; 10 μM BA): did not potentiate or attenuate
GHSR activation (GHSR): activated
Maximal efficacy at GHSR (GHSR): comparable to ghrelin
Compound: C[C@H](CCC(=O)O)[C@H]1CC[C@H]2[C@@H]3CC[C@@H]4C[C@H](O)CC[C@]4(C)[C@H]3C[C@H](O)[C@]12C [DCA, deoxycholic acid]
Ca2+ elevation in mock-transfected cells [2]: nonspecific Ca^2+ elevations

Compound: CC[C@H]1[C@@H](O)[C@@H]2[C@H](C[C@H](O)[C@]3(C)[C@@H]([C@H](C)C[C@H](C)C(=O)O)CC[C@@H]23)[C@@]2(C)CC[C@@H](O)C[C@@H]12 [INT-777]
Ca2+ elevation in acinar cells by GPBAR1 ligands and agonist (pancreatic acinar cells [3]): not observed

Effect on Ca2+ mobilization induced by LCA in GHSR-expressing cells (GHSR; 10 μM JMV2959, LCA 200 μM): moderately but not fully inhibited
Compound: COc1ccc(Cn2c(CCc3ccccc3)nnc2[C@@H](Cc2c[nH]c3ccccc23)NC(=O)CN)cc1 [JMV-2959, JMV2959]

Ca2+ response of GPR39-transfected HEK293T cells (GPR39 [4]): exhibited Ca^2+ responses
Effect of H17A/H19A mutations on Zn2+-induced Ca2+ elevation (H17A/H19A mutant GPR39): abolished
Zn2+ concentration that notably shifts GPR39 activation by LCAS (mouse GPR39): above 1 μM
Effect of Zn2+ on GPR39-mediated calcium response to TLCAS (mouse GPR39; 4 μM Zn2+, leftward shift of the dose-response curve): potentiated
Compound: [Zn+2] [Zn^2+]
zfGPR39 activation [5]: little response
Response of chicken GPR39 (G. Gallus GPR39): strong dose-dependent responses
Response of gecko GPR39 (G. japonicus GPR39): strong dose-dependent responses
Ca2+ response of mock-transfected HEK293T cells [2]: responded to neither
Response of frog GPR39 (X. laevis GPR39): strong dose-dependent responses

Compound: CCCCC[C@H](O)/C=C/C=C\C/C=C\C/C=C\CCCC(=O)O [15(S)-HETE, 15S-hydroxy-5Z,8Z,11Z,13E-eicosatetraenoic acid]
GPR39 activation (report) (GPR39 [1]): GPR39 activation

GHSR activation (GHSR): activated
Maximal efficacy at GHSR (GHSR): comparable to ghrelin
Compound: C[C@H](CCC(=O)O)[C@H]1CC[C@H]2[C@@H]3[C@H](O)C[C@@H]4C[C@H](O)CC[C@]4(C)[C@H]3CC[C@]12C [CDCA, chenodeoxycholic acid]
Ca2+ elevation in mock-transfected cells [2]: nonspecific Ca^2+ elevations

GPR39 activation, presence or absence of 4 μM Zn2+ (mouse GPR39): could not activate GPR39
Compound: CC(C)CCC[C@@H](C)[C@H]1CC[C@H]2[C@@H]3CC=C4C[C@@H](O)CC[C@]4(C)[C@H]3CC[C@]12C [cholesterol]

Effect on GHSR activation by ghrelin (GHSR; 10 μM BA): did not potentiate or attenuate
GHSR activation (GHSR): activated
Maximal efficacy at GHSR (GHSR): comparable to ghrelin
Compound: C[C@H](CCC(=O)O)[C@H]1CC[C@H]2[C@@H]3[C@@H](O)C[C@@H]4C[C@H](O)CC[C@]4(C)[C@H]3CC[C@]12C [UDCA, ursodeoxycholic acid]

Compound: Caerulein
Effect of deleting Gpbar1 on induced amylase discharge (pancreatic acinar cells [6]): did not alter
Effect of Gpr39 knockout on induced PI uptake and LDH leakage (pancreatic acinar cells [7]; Gpr39 knockout): did not affect
LDH release from isolated acinar cells (pancreatic acinar cells [7]; [8]): increased LDH release
PI uptake into isolated acinar cells (pancreatic acinar cells [7]; [8]): increased PI uptake

GPR39 activation, presence or absence of 4 μM Zn2+ (mouse GPR39): robustly activated
Compound: 5b-cholestanpentol
zfGPR39 activation [5]: minimal effects

GPR39 activation, presence or absence of 4 μM Zn2+ (mouse GPR39): could not activate GPR39
Compound: CC(C)CCC[C@@H](C)[C@H]1CC[C@H]2[C@@H]3CC=C4C[C@@H](OS(=O)(=O)O)CC[C@]4(C)[C@H]3CC[C@]12C [cholesterol-S, cholesterol 3-sulfate]

Compound: C=C1C(=O)NC(C)C(=O)N(C)C(C)C(=O)NC(C(OC(=O)C(NC(C)=O)C(O)C(C)C)C(C)C)C(=O)N(C)C(C(C)OC)C(=O)OC(C)C(NC(C)=O)C(=O)OC(Cc2ccccc2)C(=O)N1C (stereo not drawn) [YM254890] (Ac-T[PhLac][NMeDha]A[NMeA][X1][NMeT](Me); ester 1-C; configuration not given here)
Effect on Ca2+ elevation induced by TLCAS in acinar cells (pancreatic acinar cells [3]; 10 μM YM254890 for 10 min, 500 μM TLCAS): eliminated
